Screens deposited in PubChem BioAssay by several laboratories.
Shown is part of a subset that was picked to be rich in hits.
PTEN del growth: growth suppressors of cells with PTEN tumor suppressor deletion | 140,000 compounds, 1.2% hits | HCT116 PTEN-null viability, CellTiter-Glo, 60 h; stronger effect = lower value | viability, % at 10 µM | AID 827;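 active means viability at or below a set limit, 4 SD under the median of all tested compounds, cut at about 3.7% in these data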;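 further: PTEN knockout HCT116 line with beta catenin targeted HCT116 as companion control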
H69AR growth 86K: blocks growth of human H69AR lung tumor cells; H69AR lung tumor viability, ATP luminescence, 72 h; stronger effect = lower value; viability, % at 10 µM; 85,000 compounds, 6% hits;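 active means viability at or below 40%; inactive means viability above 40%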;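 further: multidrug resistant small cell line overexpressing MRP-1 efflux transporter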
bCat KO growth: beta-catenin-lacking colon tumor cell growth suppression; HCT116 beta-catenin knockout viability, CellTiter-Glo, 60 h; stronger effect = lower value; viability, % at 10 µM; 140,000 compounds, 1.5% hits; AID 818;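 active means viability at or under a set limit, the compound median less 4 SD, cut at about 6% in these data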
HUVEC inhibit: human endothelial cell proliferation inhibition; 86,000 compounds, 1.1% hits; viability, % at 10 µM (by protocol); HUVEC proliferation, CellTiter-Glo luminescence, 72 h; stronger effect = lower value;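 active means viability at or below 30%; inactive means viability above 30%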
Lung fibro prol: blocks proliferation of human lung fibroblasts | LL 47 human lung fibroblast viability, ATP luminescence; stronger effect = lower value | viability, % at 10 µM | 85,000 compounds, 1.1% hits;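 active means viability at or below 50% in the single dose screen; inactive means viability above 50%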;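 further: compound exposure lasted 72 h before the ATP readout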
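Material: human lung fibroblast line LL 47, low passage; Evaluation: viability percentage against median untreated-cell control; Buffer or medium: 15% FBS in IMEM; Incubation: 72 h compound exposure at 37 °C after overnight plating; Dosing: 0.1% DMSO in all compound wells; Measured by: CellTiter-Glo luminescence.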
Pyk2 oligo antag: antagonists of human Pyk2 oligomerization; Q14289; Q293 cells, Pyk2 FERM NanoBiT luminescence; stronger effect = lower value; z-score (the deposit names both 25 µM and 10 µM); 99,000 compounds, 0.83% hits;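 active means Z-score of -3 or lower, scaled per plate to the spread of control and sample wells; inactive means z-score above -3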;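 further: negative z-score means lost luminescence so less FERM oligomerization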
Hits are given with their value; - = inactive; . = no result shown.

SMILES	PTEN del growth	H69AR growth 86K	bCat KO growth	HUVEC inhibit	Lung fibro prol	Pyk2 oligo antag
COc1ccc(/C=N/NC(=O)c2cc(-c3ccc4c(c3)OCO4)n[nH]2)cc1OC	-	.	-	.	.	.
CCn1c(COc2ccc(Cl)cc2)nnc1SCc1nc2ccccc2[nH]1	-	4.4	-	-	-	-
N#Cc1c(N)nc(SCc2ccccn2)c(C#N)c1-c1cccs1	-	-	-	-	-	-3.81
CCCCc1nc2ccccc2c(=O)n1NC(=O)c1c(O)c2cccc3c2n(c1=O)CCC3	.	-	.	-	-	.
O=C(Oc1cccc2ccccc12)c1ccco1	-	-	-	-	-	-
CCCOc1ccc(NC(=O)OC2CCN(C)CC2)cc1	-	.	-	.	.	.
CCOc1cccc(-c2nnc3sc(C4CCCCC4)nn23)c1	-	-	6.1	-	-	-
O=C(c1cc(-c2cccs2)nc2ccccc12)N1CCN(S(=O)(=O)c2ccccc2)CC1	-	-	-	-	-	-
CCOC(=O)C[n+]1c(C)ccc2c1CCC2	-	-	-	-	-	-
N#Cc1c(NC(=O)CSc2nc3ccccc3s2)sc2c1CCCC2	-	.	-	.	.	.
CCCCNC(=O)CSc1nc2ccccc2c(=O)n1CC1COc2ccccc2O1 (stereo unspecified)	-	27.2	-	-	-	-
O=C(Nc1ccc(Cl)c(C(F)(F)F)c1)NC1CC2CCCC(C1)N2C1CC1 (stereo unspecified)	.	34	.	12	-	-
COc1ccc(-c2[nH]ncc2-c2ccc(Cl)cc2)c(O)c1	-	14.3	-	-	-	-
CCc1ccc(C(=O)CSc2n[nH]c(-c3ccncc3)n2)cc1	-	-	-	-	-	-
Cc1oc2nc(SCC(=O)NC3CCCCC3)nc(N)c2c1C	.	-	.	-	-	-
Cc1ccc(COn2c(-c3ccc(Cl)cc3)nc3ccc([N+](=O)[O-])cc32)cc1	-	.	-	.	.	-
COC(=O)CNC(=O)CSc1nc(N)cc(=O)[nH]1	-	.	-	.	.	-
O=C(COc1ccc(/C=N/NC(=O)c2cc3ccccc3o2)cc1Br)Nc1ccccc1	3.5	.	1.8	.	.	-
O=c1nc2n(c3ccc(Br)cc13)CCS2	-	-	-	-	-	-
O=C(NCc1cccs1)c1nc2c(nnn2Cc2ccccc2Cl)c(=O)[nH]1	-	-	-	24	35	-
COC(=O)c1ccc(C(=O)OC)c(NS(C)(=O)=O)c1	-	1.4	-	-	-	-
CC(C)c1ccc(C(=O)NCCCN2CCN(CCCNC(=O)c3ccc(C(C)C)cc3)CC2)cc1	2.0	.	1.5	.	.	.
O=C1c2[nH]nc(-c3ccccc3O)c2C(c2cccc(Cl)c2)N1Cc1ccco1 (stereo unspecified)	-	0.8	-	4.9	-	-
Oc1ccccc1CNc1ccc(Br)cn1	-	-	-	9.3	6.4	-
O=C(N/N=C/c1cn(-c2ccccc2)nc1-c1cc2ccccc2o1)c1cccnc1	3.5	.	-	.	.	.
SMILES	PTEN del growth	H69AR growth 86K	bCat KO growth	HUVEC inhibit	Lung fibro prol	Pyk2 oligo antag
COc1ccccc1NC(=O)C1C2C=CC(O2)C1C(=O)O (stereo unspecified)	-	-	-	-	49.7	.
O=C(Cc1sc(Nc2ccccc2)nc1-c1ccccc1)NCc1ccccc1	-	.	-	.	.	.
CCOc1ccc(-n2c(N)c(C(=O)NCc3ccco3)c3nc4ccccc4nc32)cc1	-	11.4	-	-	-	-
Cc1ccc(C)c(Nc2c([N+](=O)[O-])cc(C(=O)N3CC(=O)Nc4ccccc43)cc2[N+](=O)[O-])c1	-	.	-	.	.	-3.05
Cc1nnc(SCC(=O)Nc2ccc(Cl)cn2)s1	-	.	-	.	.	.
CCOc1ccc(CCn2c(-c3ccco3)nc3ccccc3c2=O)cc1OCC	-	31.8	-	-	-	-
CC(O)CNCc1ccc(-c2ccccc2)cc1 (stereo unspecified)	-	.	-	.	.	-
Brc1ccccc1OCCCn1cnc2ccccc21	.	-	-	16.4	-	-3.92
COc1ccc(Cl)cc1NC(=O)C1CSC(c2ccncc2)=N1 (stereo unspecified)	-	30	-	-	-	.
Cc1ccc(C)c(OCCOCCN2CC(C)OC(C)C2)c1C (stereo unspecified)	-	-	-	-	-	-
O=C(c1ccco1)N1CCN(c2ncnc3scc(-c4ccc(F)cc4)c23)CC1	-	23.8	-	-	-	-
Cc1ccc(Oc2ccc(-c3nc(N)nc(N)n3)cc2)cc1C	-	-	-	-	-	-
CCc1ccc(NC(=O)CSc2nc3ccccc3c(=O)n2CCCC(=O)N2CCCC2)cc1	-	29.6	-	-	-	-
CCOC(=O)C1CCN(C(=O)Cn2cc(C(=O)C3CC3)c3ccccc32)CC1	-	40	-	-	-	-
CCCC1CCC(=C(C#N)C(N)=O)CC1 (stereo unspecified)	-	.	-	.	.	-
Cn1ncc(Br)c1C(=O)OCC(=O)Nc1nc(-c2ccccc2)cs1	-	-	-	-	-	-
Oc1ccc(N=Nc2c(O)ccc3ccccc23)cc1	-	.	-	.	.	-
O=C(Nc1cccc(C(F)(F)F)c1)/C(=C/c1ccco1)NC(=O)c1cccs1	-	.	-	.	.	-
Cc1nn(-c2ccccc2)c(C)c1C(=O)OCC(=O)NC12CC3CC(CC(C3)C1)C2	-	29	-	-	-	-3.1
O=C(Nc1ccc2c(c1)CCC2)C1CCN(c2c3c(nc4ncnn24)CCC3)CC1	-	32	-	-	-	-
CCOC(=O)c1c(N2C(=O)Nc3cc(Cl)c(Cl)cc3N2O)sc2c1CCCCC2	-	.	-	.	.	-
CC1=C(C)CS(=O)N(c2ccc(S(N)(=O)=O)cc2)C1 (stereo unspecified)	-	12.4	-	-	-	-
Nc1nc(-c2ccc(Cl)cc2)c(N=Nc2ccc(S(=O)(=O)N3CCOCC3)cc2)s1	3.7	.	-	.	.	.
CC1(C)CC(=O)C/C(=N/NC(=O)CCCOc2ccc(Cl)cc2Cl)C1	-	.	-	.	.	-
O=C(Nc1ccc(Cc2ccncc2)cc1)C1CCC(N2C(=O)C3C4C=CC(C5CC45)C3C2=O)CC1 (stereo unspecified)	-	-	-	-	-	-4.15
CN1CCN(C(=O)CN(CCc2ccccc2)S(C)(=O)=O)CC1	-	-	-	-	-	-
Cc1ccc(CNC(=O)CSc2c3c(nc4ccc(Cl)cc24)CCCC3)o1	-	15.3	-	-	-	-
CCC(CC)C1C(C#N)=C(N)Oc2n[nH]c(-c3ccccc3)c21 (stereo unspecified)	-	36	-	-	-	-
CSCC(=O)NS(=O)(=O)c1ccc(C)cc1	-	.	-	.	.	.
